UCH37 inh = inhibitors of human deubiquitinating enzyme UCH37 | Q9Y5K5 | purified proteasome/UCH37, Ub-AMC cleavage fluorescence | 330,000 compounds, 0.33% hits | AID 588478 | inhibition, % (no concentration beside the values);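 active = mean inhibition over replicate wells above about 20%, limit read from the data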
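assay system = human UCH37 enzyme supplied as purified proteasome complex | amount = proteasome at 0.15 nM in the dispensed enzyme solution | schedule = 30 min compound-proteasome preincubation then 25 min substrate reaction, room temperature | measured by = fluorescence, ex 355 nm, em 460 nm | benchmarks = no-proteasome wells (full inhibition) and compound-free wells (no inhibition)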
Apaf1 inhib = inhibitors of human Apaf-1 apoptosome; O14727; reconstituted apoptosome caspase-3 activity, DEVD-Rh110 fluorescence; inhibition, % at 20 µM; 330,000 compounds, 0.71% hits; AID 489030; active = inhibition of at least 40% at 20 µM
Target sequence (O14727 whole entry, looked up): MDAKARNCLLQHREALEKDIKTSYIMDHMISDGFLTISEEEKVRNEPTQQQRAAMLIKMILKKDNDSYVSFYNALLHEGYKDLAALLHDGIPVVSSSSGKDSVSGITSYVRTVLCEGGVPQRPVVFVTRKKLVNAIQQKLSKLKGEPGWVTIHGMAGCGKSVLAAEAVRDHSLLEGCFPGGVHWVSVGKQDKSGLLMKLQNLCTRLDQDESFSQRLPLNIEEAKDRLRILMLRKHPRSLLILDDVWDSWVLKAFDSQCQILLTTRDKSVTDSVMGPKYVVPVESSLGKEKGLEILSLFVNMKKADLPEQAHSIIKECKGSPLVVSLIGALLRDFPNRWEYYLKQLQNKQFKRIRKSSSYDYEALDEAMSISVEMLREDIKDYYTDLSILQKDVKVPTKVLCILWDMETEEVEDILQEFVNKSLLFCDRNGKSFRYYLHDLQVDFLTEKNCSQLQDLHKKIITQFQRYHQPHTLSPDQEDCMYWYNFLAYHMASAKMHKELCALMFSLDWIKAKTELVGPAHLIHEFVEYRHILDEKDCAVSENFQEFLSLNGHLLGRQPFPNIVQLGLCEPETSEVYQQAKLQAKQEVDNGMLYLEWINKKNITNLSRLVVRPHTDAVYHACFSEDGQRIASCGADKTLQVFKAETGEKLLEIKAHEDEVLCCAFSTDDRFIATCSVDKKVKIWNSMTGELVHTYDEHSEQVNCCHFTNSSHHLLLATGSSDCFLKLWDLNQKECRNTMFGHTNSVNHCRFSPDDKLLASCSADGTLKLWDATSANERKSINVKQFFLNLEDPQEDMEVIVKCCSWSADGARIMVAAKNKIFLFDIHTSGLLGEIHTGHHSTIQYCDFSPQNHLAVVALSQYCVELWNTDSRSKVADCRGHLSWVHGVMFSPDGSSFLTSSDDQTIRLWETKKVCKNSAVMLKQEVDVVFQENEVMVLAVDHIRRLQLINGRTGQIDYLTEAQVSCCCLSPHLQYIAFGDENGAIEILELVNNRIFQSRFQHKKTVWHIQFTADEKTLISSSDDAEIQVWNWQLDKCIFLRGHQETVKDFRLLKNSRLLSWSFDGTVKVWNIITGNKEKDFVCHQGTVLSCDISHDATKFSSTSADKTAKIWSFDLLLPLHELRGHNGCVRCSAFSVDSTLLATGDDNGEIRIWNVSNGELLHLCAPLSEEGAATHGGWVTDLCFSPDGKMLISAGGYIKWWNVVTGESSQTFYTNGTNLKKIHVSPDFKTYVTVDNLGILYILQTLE
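Material: cell-free apoptosome with Apaf-1, procaspase-3 and caspase-9; Buffer or medium: Hepes pH 7.5 with detergent and BSA; Reagent: cytochrome c trigger plus (Z-DEVD)2-Rh110 caspase-3 substrate; Times: compound with Apaf-1, dATP, procaspase-3 30 min, then 50 min reaction, room temperature; Technique: Rh110 fluorescence intensity.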
PREPL inh = inhibitors of human prolyl oligopeptidase-like enzyme PREPL. Q4J6C6. recombinant PREPL, fluorescence polarization activity-based probe. inhibition, % at 5.96 µM. 320,000 compounds, 0.68% hits. AID 2751
UBC13 polyUb = blocks human UBC13 polyubiquitin chain formation; P61088; AID 485273; inhibition, % at 20 µM; 330,000 compounds, 0.47% hits; TR-FRET; in the data active = inhibition above about 45%, passing the limit was not always enough; inconclusive = no clear call, values can overlap the other calls
PREPL confirm = confirmation of human PREPL enzyme inhibitors. shares compounds with PREPL inh. recombinant PREPL, fluorescence polarization activity probe. inhibition, % at 5.96 µM. 2,000 compounds, 67% hits
Casp3 counter = inhibits human caspase-3 in UBC13 counter-screen. shares compounds with UBC13 polyUb. Recombinant caspase-3, Caspase-Glo 3/7 luminescence, 60 min. inhibition, % at 20 µM. 1,400 compounds, 4% hits. AID 488856;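 active = mean inhibition across replicates above about 26%, limit read from the data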
UBC13 conf = confirmation of human UBC13 polyubiquitin inhibitors; inhibition, % at 10 µM; shares compounds with UBC13 polyUb; UBC13 polyubiquitination, TR-FRET, biochemical; 1,400 compounds, 68% hits; AID 488859; in the data active = inhibition above about 45%; inconclusive = no clear call, values can overlap the other calls
Apaf-1 inh conf2 = confirmation of Apaf-1 inhibitors; shares compounds with Apaf1 inhib; reconstituted apoptosome, caspase-3 DEVD-Rh110 fluorescence; inhibition, % at 20 µM; 1,800 compounds, 25% hits; AID 504614;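 active = mean inhibition of at least 40% at 20 µM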
Rh110 interf inh = interferes with Rh110 fluorescence, flagging false Apaf-1 inhibitors | activation (fluorescence interference), % at 20 µM | Rh110 fluorescence interference, quenched caspase reaction | 1,800 tested, under 10 active | shares compounds with Apaf1 inhib;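 active = signal rise of 40% or more at 20 µM, treated as a fluorescence artifact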
Apaf1 inh interf = shows fluorescence interference in the Apaf-1 inhibitor assay format; fluorescence interference counterscreen, Apaf-1 assay format; shares compounds with Apaf1 inhib; AID 588538; 460 tested, under 10 active; IC50, µM; call rule not given here
UCH37 reconfirm = reconfirmed inhibitor of human deubiquitinase UCH37 | shares compounds with UCH37 inh | Proteasome-bound UCH37, Ub-AMC cleavage fluorescence | inhibition, % at 20 µM | 480 compounds, 27% hits | AID 624100;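 active = average inhibition over replicates above about 50%, so the earlier screening hit is confirmed, limit read from the data; inactive = the rest, counted as false positives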;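 note: based on cleavage rate fitted by regression over a 30 min kinetic read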
Of the large screens only hits and unclear results are named; the others gave an inactive call (follow-up assays come after a bar, where shown); ! = not confirmed by another sample. Sampled rows, rich in hits. Any-hit rate of the full collection: about 1.5%. Cut-off read from the data, not from the text of the source, unless noted: active = inhibition above about 43%; inactive = the rest.

CC(C)C12CN3CCN(CC(C3)C1=NO)C2	none (no result: Apaf1 inhib, PREPL inh, UBC13 polyUb)
CCCCCC(=NO)c1c[nH]c2ccccc12	none (no result: Apaf1 inhib, PREPL inh, UBC13 polyUb)
O=c1c2ccccc2[nH]c(=S)n1-c1cccnc1	none
NC(=NN=Cc1ccc(O)cc1)N[N+](=O)[O-]	none (no result: Apaf1 inhib, PREPL inh, UBC13 polyUb)
Cc1ccc2[nH]c(=S)n(-c3cccnc3)c(=O)c2c1	UBC13 polyUb 50 | Casp3 counter inactive | UBC13 conf inconclusive
CCCNC(=O)N1[C@H]2CC[C@@H]1C(C(=O)OC)=C(c1ccc(Cl)c(C(F)(F)F)c1)C2	none
NC(=S)NN=Cc1coc2ccccc2c1=O	none (no result: Apaf1 inhib, PREPL inh, UBC13 polyUb)
CCCCCC[N+](=O)[O-]	none
Fc1ccccc1CNC1CN2CCC1CC2 (stereo not given)	none
CC12CC[C@H]3[C@@H](CCC4(O)C[C@H](O)CCC34C=NNC(=O)Cc3ccccc3)C1(O)CCC2C1=CC(=O)OC1 (stereo not given in full)	none (no result: Apaf1 inhib, PREPL inh, UBC13 polyUb)
O=c1c2ccccc2[nH]c(=S)n1-c1ccc(Br)cc1	none
NCCc1ccc(OCc2ccccc2)c(OCc2ccccc2)c1	Apaf1 inhib 46, UBC13 polyUb 60 | Casp3 counter inactive | UBC13 conf 59 | Apaf-1 inh conf2 inactive | Rh110 interf inh inactive
Cc1cc(N(CCCl)CCCl)ccc1C=NN=C(N)c1cnccn1	none (no result: Apaf1 inhib, PREPL inh, UBC13 polyUb)
COC(=O)C1=C(c2cccc(OCc3ccccc3)c2)C[C@@H]2CC[C@H]1N2C(=O)NC1CCN(Cc2ccccc2)CC1	Apaf1 inhib 48, PREPL inh 51 | PREPL confirm 44 | Apaf-1 inh conf2 inactive | Rh110 interf inh inactive
Cc1ccc2c(c1)C1CN(C)CCC1N2C(=O)/C(C#N)=C/c1ccc2c(c1)OCO2 (stereo not given)	UBC13 polyUb 46 | Casp3 counter inactive | UBC13 conf 56
Cc1ccc(C(=O)N/C(=C\c2ccc(C(C)C)cc2)C(=O)NCCCN2CCOCC2)cc1	none
CN1CCN(c2ccc(N)c(N3CCN(C)CC3)c2)CC1	UBC13 polyUb 49 | Casp3 counter inactive | UBC13 conf 78
COc1ccc(O)c2c(=O)c3c(OC)cc4c(c3oc12)C1C=COC1O4 (stereo not given)	none (no result: UBC13 polyUb) | Casp3 counter inactive
CC(=O)N1N=C(c2c(O)n(C)c(=O)n(C)c2=O)CC1c1ccccc1 (stereo not given)	UBC13 polyUb 51 | Casp3 counter inactive | UBC13 conf inactive
Cc1cccc(N2CCc3c2nc2ccccc2c3N)c1	UBC13 polyUb 62! | Casp3 counter inactive | UBC13 conf 47
Clc1ccc(C(Cn2ccnc2)OCc2csc3c(Cl)cccc23)c(Cl)c1 (stereo not given)	none
O=C1OCCN1N=Cc1ccc([N+](=O)[O-])o1	none (no result: Apaf1 inhib, PREPL inh, UBC13 polyUb)
C[n+]1c(-c2ccccc2)c2cc(N)ccc2c2ccc(N)cc21	Apaf1 inhib 98, PREPL inh 142 | PREPL confirm 124 | Apaf-1 inh conf2 80 | Rh110 interf inh inactive | Apaf1 inh interf inactive
Cn1ncnc2c(=O)n(C)c(=O)nc1-2	UCH37 inh 100, Apaf1 inhib 99, PREPL inh 44 | PREPL confirm 54 | UCH37 reconfirm 100
ClCCN1CCN(c2ccnc3cc(Cl)ccc23)CC1	UBC13 polyUb 62 | Casp3 counter inactive | UBC13 conf 90
Ic1ccccc1CN[C@@H]1C2CCN(CC2)[C@@H]1C(c1ccccc1)c1ccccc1	Apaf1 inhib 50, UBC13 polyUb 49 | Casp3 counter inactive | UBC13 conf inactive | Apaf-1 inh conf2 inactive | Rh110 interf inh inactive
COc1ccccc1NC(=O)CN(Cc1ccccc1)S(C)(=O)=O	none
Cc1ccc2c(c1)C1C[N+](C)(CC(=O)c3ccc(Cl)cc3Cl)CCC1N2C(=O)c1ccc(F)cc1 (stereo not given)	UBC13 polyUb 47 | Casp3 counter inactive | UBC13 conf 49
CC(CC(c1ccccc1)c1c(O)c2ccccc2oc1=O)=NNc1ccc([N+](=O)[O-])cc1[N+](=O)[O-] (stereo not given)	none (no result: Apaf1 inhib, PREPL inh, UBC13 polyUb)
O=C(C(=O)N1CCOCC1)c1cn(Cc2ccccc2)c2ccccc12	UBC13 polyUb 45 | Casp3 counter inactive | UBC13 conf inactive
CN1[C@@H]2CC[C@H]1CC(OC1c3ccccc3CCc3ccccc31)C2 (stereo not given in full)	UBC13 polyUb 58 | Casp3 counter inactive | UBC13 conf inactive
CCCCCCCCCCCCCCCC[N+](C)(C)C	Apaf1 inhib 85, UBC13 polyUb 90 | Casp3 counter inactive | UBC13 conf 84 | Apaf-1 inh conf2 46 | Rh110 interf inh inactive | Apaf1 inh interf inactive
CC(=O)N1N=C(c2cccnc2)CC1c1ccccc1O (stereo not given)	none
COC[C@]12CN(C)C3C4[C@H](OC)C1C3([C@@H](OC)C[C@H]2O)[C@@H]1C[C@@]2(O)[C@H](OC(=O)c3ccccc3)[C@@H]1[C@]4(OC(C)=O)[C@@H](O)[C@@H]2OC	none (no result: Apaf1 inhib, PREPL inh, UBC13 polyUb)
CN1C2CCC1CC(OC(=O)c1ccc(Cl)cc1)C2 (stereo not given)	none
Clc1ccc(CCC(Cn2ccnc2)Sc2c(Cl)cccc2Cl)cc1 (stereo not given)	UBC13 polyUb 48 | Casp3 counter inactive | UBC13 conf inactive
CCn1cc(C=c2sc3n(c2=O)C2c4ccccc4OC(C)(N=3)C2C(=O)OC)c(C)n1 (stereo not given)	none (no result: Apaf1 inhib, PREPL inh, UBC13 polyUb)
O=c1c2cc(Br)ccc2[nH]c(=S)n1-c1ccccc1	UBC13 polyUb 46 | Casp3 counter inactive | UBC13 conf inconclusive
CC1CCCC(C)N1N=Cc1c[nH]c2ccc(Br)cc12 (stereo not given)	none (no result: Apaf1 inhib, PREPL inh, UBC13 polyUb)
COC(=O)C1=C(c2ccc(F)cc2OCc2ccccc2)C[C@@H]2CC[C@H]1N2C(=O)NC1CCN(Cc2ccccc2)CC1	Apaf1 inhib 53, UBC13 polyUb 51 | Casp3 counter inactive | UBC13 conf inactive | Apaf-1 inh conf2 inactive | Rh110 interf inh inactive
COC(=O)C1=C(c2ccc(Cl)c(C(F)(F)F)c2)C[C@@H]2CC[C@H]1N2C(=O)NCCOc1ccc(OC)cc1	Apaf1 inhib 40 | Apaf-1 inh conf2 inactive | Rh110 interf inh inactive

Screening data deposited in PubChem BioAssay by several laboratories.
